Data as given in ChEMBL document CHEMBL1799966, “Synthesis and anticancer activity of oxindole derived imidazo[1,5-a]pyrazines” (Eur J Med Chem, 2011).

What was measured:
Type in all cases: functional
[1] = tested on: ACHN; assay: Anticancer activity against human ACHN cells assessed as mean cell growth at 10^-5 M after 48 hrs by SRB assay
Method in brief: (§1)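 NCI-60 primary screen run to the US NCI protocol. Compound added at a single concentration of 10^-5 M and cultures incubated 48 h. The end point was sulforhodamine B (SRB) protein staining, reported as percent growth of treated cells relative to untreated control cells.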

[2] = tested on: MCF7; assay: Anticancer activity against human MCF7 cells assessed as mean cell growth at 10^-5 M after 48 hrs by SRB assay; method in brief: as §1
[3] = tested on: MDA-MB-468; assay: Anticancer activity against human MDA-MB-468 cells assessed as mean cell growth at 10^-5 M after 48 hrs by SRB assay; method in brief: as §1
[4] = tested on: DU-145; assay: Anticancer activity against human DU145 cells assessed as mean cell growth at 10^-5 M after 48 hrs by SRB assay; method in brief: as §1
[5] = tested on: NCI-H522; assay: Anticancer activity against human NCI-H522 cells assessed as mean cell growth at 10^-5 M after 48 hrs by SRB assay; method in brief: as §1
[6] = tested on: SR; assay: Anticancer activity against human SR cells assessed as mean cell growth at 10^-5 M after 48 hrs by SRB assay; method in brief: as §1
[7] = tested on: A498; assay: Anticancer activity against human A498 cells assessed as mean cell growth at 10^-5 M after 48 hrs by SRB assay; method in brief: as §1
[8] = tested on: T47D; assay: Anticancer activity against human T47D cells assessed as mean cell growth at 10^-5 M after 48 hrs by SRB assay; method in brief: as §1
[9] = tested on: COLO 205; assay: Anticancer activity against human COLO205 cells assessed as mean cell growth at 10^-5 M after 48 hrs by SRB assay; method in brief: as §1
[10] = tested on: IGROV-1; assay: Anticancer activity against human IGROV1 cells assessed as mean cell growth at 10^-5 M after 48 hrs by SRB assay; method in brief: as §1

COc1ccc(-c2nc(/C=C3/C(=O)Nc4ccccc43)c3ccccn23)cc1
Activity [1]: 72.54%

COc1ccc(-c2nc(/C=C3/C(=O)Nc4ccccc43)c3ccccn23)cc1OC
Activity [2]: 82.66%

COc1ccc(-c2nc(/C=C3/C(=O)Nc4ccc(F)cc43)c3ccccn23)cc1
Activity [2]: 101.96%

O=C1Nc2ccccc2/C1=C\c1nc(-c2ccccc2)n2ccccc12
Activity [3]: 87.51%

O=C1Nc2ccccc2/C1=C\c1nc(-c2ccc(F)cc2)n2ccccc12
Activity [3]: 39.31%

O=C1Nc2ccc(F)cc2/C1=C\c1nc(-c2ccccc2F)n2ccccc12
Activity [4]: 80.9%

Cc1ccc(-c2nc(/C=C3/C(=O)N(C)c4ccc(F)cc43)c3ccccn23)cc1
Activity [5]: 99.39%

COc1cc(-c2nc(/C=C3/C(=O)N(C)c4ccccc43)c3ccccn23)cc(OC)c1OC
Activity [6]: 98.17%

O=C1Nc2ccc(F)cc2/C1=C\c1nc(-c2ccc(F)cc2)n2ccccc12
Activity [7]: 97.53%

Cc1ccc(-c2nc(/C=C3/C(=O)Nc4ccccc43)c3ccccn23)cc1
Activity [4]: 78.55%

CN1C(=O)/C(=C/c2nc(-c3ccccc3)n3ccccc23)c2ccccc21
Activity [8]: 85.21%

CN1C(=O)/C(=C/c2nc(-c3ccccc3F)n3ccccc23)c2cc(F)ccc21
Activity [9]: 99.95%

CN1C(=O)/C(=C/c2nc(-c3ccccc3F)n3ccccc23)c2ccccc21
Activity [4]: 84.72%

COc1ccc(-c2nc(/C=C3/C(=O)N(C)c4ccccc43)c3ccccn23)cc1OC
Activity [5]: 103.43%

CN1C(=O)/C(=C/c2nc(-c3cccc(F)c3)n3ccccc23)c2ccccc21
Activity [10]: 70.98%

COc1ccc(-c2nc(/C=C3/C(=O)N(C)c4ccccc43)c3ccccn23)cc1
Activity [6]: 77.31%

Cc1ccc(-c2nc(/C=C3/C(=O)Nc4ccc(F)cc43)c3ccccn23)cc1
Activity [4]: 74.57%
